Results from different studies.
Each line is one published result; the experiments were not run side by side.
BRAF: Serine/threonine-protein kinase B-raf (BRAF, Homo sapiens, UniProt P15056)
BRAF V600E: Serine/threonine-protein kinase B-raf (BRAF, Homo sapiens, UniProt P15056, V600E)

Compound	target	test	setting	measurement	result
CC#CC(=O)N1CCC[C@H]1c1nc(-c2ccc(C(=O)Nc3ccccn3)cc2)c2c(N)nccn12	BRAF	enzyme activity, inhibitor	1 µM	inhibition	43%
COc1ccc2oc(-c3ccc4nc(N)oc4c3)c/c(=N\c3ccccc3NC(=O)CCN)c2c1	BRAF	binding	1 µM	remaining binding	98%
C[C@H]1CC[C@H](n2c3cnccc3c3cnc(Nc4ccc5c(n4)CCN(C(=O)CO)C5)nc32)CC1	BRAF	cell-free assay, competition with immobilised ligand	1 µM	remaining binding	74%
C=CC(=O)N1CCC([C@@H]2CCNc3c(C(N)=O)c(-c4ccc(Oc5ccccc5)cc4)nn32)CC1	BRAF	enzyme activity, inhibitor	1 µM	inhibition	0%
Cc1cc2c(C(N)=O)c(N)n(-c3c(C)ccc(O)c3C)c2nc1C	BRAF	enzyme activity, inhibitor, ADP detection	3.333 µM	inhibition	101%
C=CC(=O)N1CCC[C@@H](n2nc(-c3ccc(Oc4ccccc4)cc3)c3c(N)ncnc32)C1	BRAF V600E	enzyme activity, inhibitor	1 µM	inhibition	61%
N#Cc1ccc(NC(=O)Nc2ccccc2)cc1	BRAF V600E	cell-free assay, competition with immobilised ligand	25 µM	remaining binding	100%
COc1ccc2[nH]c3c4[nH]c5ccc(OC)cc5c4c4c(c3c2c1)C(=O)NC4=O	BRAF V600E	binding	1 µM	remaining binding	89%
C1=C/COCc2cc(ccc2OCCN2CCCC2)Nc2nccc(n2)-c2cccc(c2)COC/1	BRAF	binding	0.1 µM	remaining binding	94%
CN1CCN(C(=O)c2ccc(NC(=O)Nc3ccc(N(C)c4ccnc(Nc5ccc(CS(C)(=O)=O)cc5)n4)cc3)cc2)CC1	BRAF	binding, competition with immobilised ligand	1 µM	remaining binding	89%
Cc1cc(O)c(-c2ccc([C@@H](C)CN(C)C)cc2)c2c1[nH]c(=O)c1sccc12	BRAF V600E	cell-free assay, inhibitor	0.1 µM, lysate	inhibition	-5.15%
CO[C@@H]1[C@H](N(C)C(=O)c2ccccc2)C[C@H]2O[C@]1(C)n1c3ccccc3c3c4c(c5c6ccccc6n2c5c31)C(=O)NC4	BRAF V600E	enzyme activity, inhibitor	1 µM	inhibition	0%
CCCCC(=O)Nc1ccc(-c2ccc3ncn(CCC)c(=O)c3c2)cn1	BRAF V600E	binding, competition with immobilised ligand	0.5 µM	remaining binding	95%
Cc1ccc(NC(=O)c2ccnc(C(F)(F)F)c2)cc1-c1cc(OCCO)nc(N2CCOCC2)c1	BRAF V600E	binding	1 µM	remaining binding	0.35%
